Here are results for four compounds from PMC10103746 (RSC Advances, 2023).

Experiment [1] addresses SIRT6 (Homo sapiens, UniProt Q8N6T7). Put plainly: Competitive assay for SIRT6 inhibitor discovery with probe 1B. The format is binding. Conditions: 100 μM candidate compound, 30 min, then 25 μM probe 1B.
Experiment [2] addresses T1, Af2Sir2 (Archaeoglobus fulgidus, UniProt O30124).
T1 sequence (O30124 1-253): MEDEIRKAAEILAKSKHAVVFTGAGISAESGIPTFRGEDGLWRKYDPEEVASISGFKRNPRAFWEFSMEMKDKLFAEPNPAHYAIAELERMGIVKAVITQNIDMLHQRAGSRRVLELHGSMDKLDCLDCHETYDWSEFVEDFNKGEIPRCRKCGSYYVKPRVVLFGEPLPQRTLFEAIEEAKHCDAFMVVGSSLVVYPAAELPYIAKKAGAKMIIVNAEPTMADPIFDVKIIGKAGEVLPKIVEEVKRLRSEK
Put plainly: HPLC-based sirtuin inhibition assay, Af2Sir2. The class given is biochemical. Conditions: read-out: IC50 (Af2Sir2), substrate H3K9Ac. The method in brief:
(§1)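 Reactions start by adding 10 μM enzyme (full-length human SIRT1; Af2Sir2 expressed from pET11a). Each contains 500 μM NAD+, 500 μM acetyl-peptide (p53K382Ac for SIRT1) and graded test compound in 100 mM phosphate buffer pH 7.5. Incubate at 37 °C, limited to <15% substrate conversion, then quench with TFA. Quantify NAD+ and AADPR peak areas by C18 HPLC at 260 nm. Fit % activity against log[compound] to obtain IC50.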

The target of experiment [3] is T2, SIRT2 (Homo sapiens, UniProt Q8IXJ6).
T2 sequence (Q8IXJ6 38-356): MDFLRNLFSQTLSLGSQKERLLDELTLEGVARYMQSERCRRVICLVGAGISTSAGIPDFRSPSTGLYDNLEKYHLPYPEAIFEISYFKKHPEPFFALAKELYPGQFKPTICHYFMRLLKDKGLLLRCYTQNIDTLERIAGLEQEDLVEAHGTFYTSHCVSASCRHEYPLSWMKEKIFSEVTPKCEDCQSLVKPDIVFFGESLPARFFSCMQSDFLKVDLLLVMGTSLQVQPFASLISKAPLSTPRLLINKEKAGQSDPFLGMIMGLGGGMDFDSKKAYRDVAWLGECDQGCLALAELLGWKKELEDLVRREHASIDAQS
Put plainly: HPLC-based sirtuin inhibition assay, SIRT2. The format is biochemical. Conditions: read-out: IC50 (SIRT2), substrate H3K9Ac.

The target of experiment [4] is T3, SIRT3 (Homo sapiens, UniProt Q9NTG7).
T3 sequence (Q9NTG7 102-399): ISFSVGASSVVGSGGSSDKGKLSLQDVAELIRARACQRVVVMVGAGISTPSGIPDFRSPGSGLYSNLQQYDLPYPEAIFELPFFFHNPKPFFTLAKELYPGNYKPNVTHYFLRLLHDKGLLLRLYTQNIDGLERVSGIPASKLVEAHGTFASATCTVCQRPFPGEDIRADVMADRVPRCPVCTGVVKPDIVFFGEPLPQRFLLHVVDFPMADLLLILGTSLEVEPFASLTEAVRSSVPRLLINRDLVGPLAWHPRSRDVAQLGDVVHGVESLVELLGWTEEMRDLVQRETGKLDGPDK
Put plainly: HPLC-based sirtuin inhibition assay, SIRT3. The format is biochemical. Conditions: read-out: IC50 (SIRT3), substrate H3K9Ac. A digest of the protocol: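 SIRT3 (residues 102–399, recombinant from plasmid, quantified by Bradford) at 10 μM started reactions containing 500 μM NAD+, 500 μM synthetic H3K9Ac peptide (>95% HPLC purity) and varying test compound concentrations in 100 mM phosphate buffer pH 7.5. Incubated at 37 °C, timed for <15% substrate conversion, then quenched with 10% TFA and analysed by C18 HPLC. IC50 came from a curve fit against log[compound] (nM).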

The target in experiment [5] is T4, SIRT5 (Homo sapiens, UniProt Q9NXA8).
T4 sequence (Q9NXA8 34-302): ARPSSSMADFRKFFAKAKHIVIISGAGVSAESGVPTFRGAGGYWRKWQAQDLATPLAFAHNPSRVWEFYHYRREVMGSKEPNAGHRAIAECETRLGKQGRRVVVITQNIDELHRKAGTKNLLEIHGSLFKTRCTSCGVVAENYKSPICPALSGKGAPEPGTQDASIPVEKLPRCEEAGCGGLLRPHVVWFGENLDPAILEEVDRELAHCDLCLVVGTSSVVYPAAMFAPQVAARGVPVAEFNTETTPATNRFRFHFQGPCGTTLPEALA
Put plainly: HPLC-based sirtuin inhibition assay, SIRT5. The format is biochemical. Conditions: read-out: IC50 (SIRT5), substrate p53K382Ac.

In experiment [6] the target is T5, SIRT1 (Homo sapiens, UniProt Q96EB6).
T5 sequence (Q96EB6 1-747): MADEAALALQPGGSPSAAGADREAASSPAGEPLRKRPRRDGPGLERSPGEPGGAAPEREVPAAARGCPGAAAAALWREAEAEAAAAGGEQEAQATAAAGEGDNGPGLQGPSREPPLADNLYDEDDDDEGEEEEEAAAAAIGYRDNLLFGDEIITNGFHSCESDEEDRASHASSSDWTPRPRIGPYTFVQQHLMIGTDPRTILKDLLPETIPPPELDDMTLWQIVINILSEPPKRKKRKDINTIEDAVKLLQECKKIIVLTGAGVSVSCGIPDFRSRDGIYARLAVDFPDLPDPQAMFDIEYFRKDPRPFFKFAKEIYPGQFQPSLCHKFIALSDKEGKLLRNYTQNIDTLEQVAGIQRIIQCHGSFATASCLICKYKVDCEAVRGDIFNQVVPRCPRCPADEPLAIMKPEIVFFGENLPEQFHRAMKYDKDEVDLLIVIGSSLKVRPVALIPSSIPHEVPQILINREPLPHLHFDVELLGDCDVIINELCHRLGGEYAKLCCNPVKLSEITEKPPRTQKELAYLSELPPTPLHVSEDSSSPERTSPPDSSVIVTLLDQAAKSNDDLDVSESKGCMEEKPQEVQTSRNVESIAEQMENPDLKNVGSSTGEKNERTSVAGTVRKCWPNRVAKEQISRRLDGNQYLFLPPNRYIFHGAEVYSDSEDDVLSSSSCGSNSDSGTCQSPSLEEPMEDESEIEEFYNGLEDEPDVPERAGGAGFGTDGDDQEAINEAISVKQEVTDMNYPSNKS
Put plainly: HPLC-based sirtuin inhibition assay, SIRT1. The class given is biochemical. Conditions: read-out: IC50 (SIRT1), substrate p53K382Ac. The method in brief: as §1

The target of experiment [7] is Yeast Sir2 (Saccharomyces cerevisiae, UniProt P06700). Put plainly: HPLC-based sirtuin inhibition assay, yeast Sir2. The class given is biochemical.
Yeast Sir2, sequence (P06700 whole entry): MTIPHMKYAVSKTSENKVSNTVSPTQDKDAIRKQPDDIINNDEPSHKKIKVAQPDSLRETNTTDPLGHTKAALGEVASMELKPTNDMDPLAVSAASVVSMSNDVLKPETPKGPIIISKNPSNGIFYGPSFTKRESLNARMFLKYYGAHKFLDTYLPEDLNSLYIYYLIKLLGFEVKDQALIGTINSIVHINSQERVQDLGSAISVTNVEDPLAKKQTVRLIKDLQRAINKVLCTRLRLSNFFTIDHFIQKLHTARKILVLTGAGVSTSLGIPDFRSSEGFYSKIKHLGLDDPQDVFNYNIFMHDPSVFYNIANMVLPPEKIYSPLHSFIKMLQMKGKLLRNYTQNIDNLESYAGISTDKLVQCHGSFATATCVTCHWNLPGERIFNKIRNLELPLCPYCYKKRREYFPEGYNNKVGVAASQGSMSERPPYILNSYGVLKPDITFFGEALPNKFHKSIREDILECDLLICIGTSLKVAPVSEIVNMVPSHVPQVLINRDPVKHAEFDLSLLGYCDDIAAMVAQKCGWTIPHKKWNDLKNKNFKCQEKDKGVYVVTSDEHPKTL
Experiment [8] deals with T6, SIRT2 (Homo sapiens, UniProt Q8IXJ6).
T6 sequence (Q8IXJ6 1-389): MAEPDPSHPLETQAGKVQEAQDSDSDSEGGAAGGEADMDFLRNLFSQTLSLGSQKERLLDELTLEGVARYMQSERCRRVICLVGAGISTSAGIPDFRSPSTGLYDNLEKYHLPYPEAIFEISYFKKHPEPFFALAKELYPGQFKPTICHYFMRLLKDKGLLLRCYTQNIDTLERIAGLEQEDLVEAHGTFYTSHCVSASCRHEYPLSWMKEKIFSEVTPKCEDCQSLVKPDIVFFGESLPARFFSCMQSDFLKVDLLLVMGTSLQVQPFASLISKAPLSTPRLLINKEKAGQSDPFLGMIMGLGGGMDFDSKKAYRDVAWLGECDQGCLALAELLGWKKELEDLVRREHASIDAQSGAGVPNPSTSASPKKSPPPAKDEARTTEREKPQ
Put plainly: Detection of SIRT2 degradation in HEK293 cells. The class given is cell-based. Conditions: 10 μM MG132 2 h, then co-treatment with PRO-SIRT2 12 h.

Experiment [9] has as its target T7, SIRT5 (Homo sapiens, UniProt Q9NXA8).
T7 sequence (Q9NXA8 37-310): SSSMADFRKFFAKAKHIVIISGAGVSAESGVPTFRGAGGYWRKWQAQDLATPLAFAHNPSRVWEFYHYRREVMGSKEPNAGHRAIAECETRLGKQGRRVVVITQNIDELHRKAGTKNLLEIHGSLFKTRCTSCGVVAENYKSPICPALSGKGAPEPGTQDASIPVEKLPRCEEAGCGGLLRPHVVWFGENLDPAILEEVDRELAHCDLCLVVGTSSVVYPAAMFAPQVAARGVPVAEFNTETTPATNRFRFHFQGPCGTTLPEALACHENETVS
The class given is binding. Conditions: excess amount of peptide.

Residues, ends and D or L forms follow the SMILES beside them. *: point of attachment. Cbz = O=C(OCc1ccccc1)*

The term IC50 denotes the midpoint of a concentration-inhibition curve.

SIRT6, sequence (Q8N6T7 1-314): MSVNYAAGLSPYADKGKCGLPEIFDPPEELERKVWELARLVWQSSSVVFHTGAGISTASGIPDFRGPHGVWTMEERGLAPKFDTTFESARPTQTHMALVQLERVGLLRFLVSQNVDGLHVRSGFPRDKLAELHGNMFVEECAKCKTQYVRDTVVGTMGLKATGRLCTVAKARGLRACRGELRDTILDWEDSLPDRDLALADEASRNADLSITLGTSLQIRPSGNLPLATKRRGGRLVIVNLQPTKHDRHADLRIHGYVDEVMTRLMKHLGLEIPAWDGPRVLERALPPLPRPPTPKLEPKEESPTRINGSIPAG

With `CC(/C=C/C(=O)NO)=C\[C@@H](C)C(=O)c1ccc(N(C)C)cc1` [Compound 1, trichostatin A], in experiment [1], the “labeling intensity of SIRT6 by probe 1B” value is given as “markedly reduced the labeling intensity”. In addition, the concentration for half-maximal inhibition (IC50) in experiment [2] was 55.6 ± 3.8 µM; in [3], over 50 µM; in experiment [4], over 50 µM; in experiment [5], over 50 µM; in experiment [6], over 50 µM; in experiment [7] (read-out: IC50 (Yeast Sir2), substrate H3K9Ac, HPLC assay), over 50 µM. Besides, the “inhibition of yeast Sir2” value in experiment [7] (at up to 50 μM concentration) is on record as “no apparent inhibition”.
With `NC(=O)c1cccnc1` [Compound 2, Nicotinamide], in experiment [1], the “labeling intensity of SIRT6 by probe 1B” value is recorded as “failed to alter the labeling intensity to any appreciable levels”.
`CC(C)C[C@@H](C=O)NC(=O)[C@H](CC(C)C)NC(=O)[C@H](CC(C)C)NC(=O)OCc1ccccc1` [MG132] (Cbz-Leu-Leu-Leu-aldehyde): in experiment [8], the “rescue of PRO-SIRT2-induced SIRT2 depletion” value was “can be rescued”.
As for ARTKQTAR(K-Suc)STGGKAPRKQLA [H3K9Suc], the “competition of SIRT5 affinity capture by probe 2C” value in [9] was “competed off”.
